Results taken from ChEMBL document CHEMBL4765370, “Design, synthesis, and biological evaluation of aryl piperazines with potential as antidiabetic agents via the stimulation of glucose uptake and inhibition of NADH:ubiquinone oxidoreductase” (Eur J Med Chem, 2020).

Columns and labels:
[1] = Apparent permeability in MDCK-MDR1 cells at 10 uM after 30 mins by LC-MS/MS analysis; type: ADME, cell-based, Canis lupus familiaris; conditions: dog
Summary of the method: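 Test article was taken from a 10 mM DMSO stock and diluted in DMEM to a final 10 µM donor solution, with 10 µM propranolol as internal standard. It was applied to hMDR1-MDCK monolayers on filters. Transfer to the receiver compartment was measured over 30 min in both directions, apical-to-basolateral and basolateral-to-apical. Quantification was by LC-MS/MS, n = 3.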

[2] = Half life in mouse hepatocytes at 1 uM up to 120 mins by HPLC-MS/MS analysis; type: ADME, cell-based, Hepatocyte
[3] = AUCall in C57 Black mouse liver at 10 mg/kg, po; type: ADME, organism-based; parameters: dose 10 mg/kg
Summary of the method: (§1)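 Male C57BL/6 mice were given a single 10 mg/kg dose either intravenously or orally. The oral and IV solutions were formulated in 10% DMSO, 10% cremaphor and 80% saline. Concentrations in plasma and in the tissues collected were determined after dosing, with n = 3 per route. Values are given as mean ± SEM.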

[4] = Stability in human plasma assessed as parent compound remaining at 1 uM after 2 hrs by HPC-MS/MS analysis; type: ADME, cell-free; conditions: read-out: Stabilty
Summary of the method: (§2)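 Buffer containing test compound at 1 µM was mixed with human or mouse blood plasma and incubated at 37 °C for 60–120 min. Parent compound remaining gave the plasma half-life and the percentage stable at 2 h.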

[5] = Intrinsic clearance in mouse hepatocytes at 1 uM up to 120 mins by HPLC-MS/MS analysis; type: ADME, cell-based, Hepatocyte; conditions: 2 h
CYP2C9 = CYP2C9 (Homo sapiens, UniProt P11712); test: Inhibition of human CYP2C9 using fluorogenic substrate incubated for 60 mins in presence of NADPH by fluorescence assay relative to control; type: ADME; conditions: probe fluorogenic substrate
CYP2C9, sequence (P11712 whole entry): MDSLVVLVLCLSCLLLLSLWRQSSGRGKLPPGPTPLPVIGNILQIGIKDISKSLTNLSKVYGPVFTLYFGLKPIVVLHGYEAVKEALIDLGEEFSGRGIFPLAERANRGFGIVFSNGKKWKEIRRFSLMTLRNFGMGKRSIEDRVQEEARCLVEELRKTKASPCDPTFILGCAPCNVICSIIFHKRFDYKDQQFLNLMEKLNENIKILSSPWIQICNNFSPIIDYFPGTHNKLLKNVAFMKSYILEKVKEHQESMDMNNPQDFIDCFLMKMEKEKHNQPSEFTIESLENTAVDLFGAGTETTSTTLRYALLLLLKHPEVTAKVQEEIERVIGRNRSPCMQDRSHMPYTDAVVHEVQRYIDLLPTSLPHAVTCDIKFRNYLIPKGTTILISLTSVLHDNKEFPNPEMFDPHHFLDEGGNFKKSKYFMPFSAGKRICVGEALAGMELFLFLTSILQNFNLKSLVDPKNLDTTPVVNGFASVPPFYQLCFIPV
Summary of the method: (§3)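 Baculosomes each expressing a single cDNA-derived human P450 isozyme were incubated with compound at 10 µM, a fluorogenic substrate and NADPH. Incubation was at 37 °C for at least 60 min before fluorescence was read, n = 3.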

[6] = AUClast in C57 Black mouse kidney at 10 mg/kg, po; type: ADME, organism-based; parameters: time 0 - last, route oral, dose 10 mg/kg; summary of the method: as §1
CYP2C19 = CYP2C19 (Homo sapiens, UniProt P33261); test: Inhibition of human CYP2C19 using fluorogenic substrate incubated for 60 mins in presence of NADPH by fluorescence assay relative to control; type: ADME; conditions: probe fluorogenic substrate; summary of the method: as §3
CYP2C19, sequence (P33261 whole entry): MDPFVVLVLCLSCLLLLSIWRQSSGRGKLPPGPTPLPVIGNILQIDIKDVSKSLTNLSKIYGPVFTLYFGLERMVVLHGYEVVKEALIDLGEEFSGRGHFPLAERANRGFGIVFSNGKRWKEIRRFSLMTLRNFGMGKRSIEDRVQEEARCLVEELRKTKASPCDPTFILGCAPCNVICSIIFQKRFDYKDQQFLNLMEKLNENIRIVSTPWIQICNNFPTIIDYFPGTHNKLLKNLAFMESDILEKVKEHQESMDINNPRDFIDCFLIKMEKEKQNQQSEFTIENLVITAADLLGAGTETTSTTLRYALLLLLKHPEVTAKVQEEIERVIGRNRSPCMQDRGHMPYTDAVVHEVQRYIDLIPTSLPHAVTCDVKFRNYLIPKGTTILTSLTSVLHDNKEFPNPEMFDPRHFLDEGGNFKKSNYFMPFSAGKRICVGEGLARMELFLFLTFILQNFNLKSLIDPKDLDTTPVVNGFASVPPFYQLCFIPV

[7] = AUCall in C57 Black mouse liver at 10 mg/kg, iv; type: ADME, organism-based; parameters: dose 10 mg/kg; summary of the method: as §1
[8] = AUClast in C57 Black mouse liver at 10 mg/kg, iv; type: ADME, organism-based; parameters: time 0 - last, route intravenous, dose 10 mg/kg; summary of the method: as §1
[9] = Cmax in C57 Black mouse kidney at 10 mg/kg, iv; type: ADME, organism-based; parameters: route intravenous, dose 10 mg/kg; summary of the method: as §1
[10] = AUCall in C57 Black mouse spleen at 10 mg/kg, iv; type: ADME, organism-based; parameters: dose 10 mg/kg; summary of the method: as §1
[11] = Protein binding human serum at 1 uM after 60 to 120 mins by HPLC-MS/MS analysis; type: ADME, cell-free; conditions: time 60-120 min, read-out: PB (converted)
[12] = Half life in human microsomes at 1 uM up to 120 mins by HPLC/MS-MS analysis; type: ADME, Microsome
[13] = Tmax in C57 Black mouse brain at 10 mg/kg, iv; type: ADME, organism-based
Summary of the method: (§4)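 Male C57BL/6 mice (n = 3) dosed at 10 mg/kg by IV or oral (PO) route. Dosing solutions were formulated in 10% DMSO, 10% cremaphor and 80% saline. Compound levels were measured in plasma and tissues over time, and values are given as mean ± SEM.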

[14] = Tmax in C57 Black mouse muscle at 10 mg/kg, iv; type: ADME, organism-based, Muscle tissue; summary of the method: as §4
[15] = Tmax in C57 Black mouse kidney at 10 mg/kg, iv; type: ADME, organism-based; summary of the method: as §4
[16] = Half life in C57 Black mouse brain at 10 mg/kg, po; type: ADME, organism-based; summary of the method: as §1
CYP1A2 = molecular target: T1, CYP1A2 (Homo sapiens, UniProt P05177); test: Inhibition of human CYP1A2 using fluorogenic substrate incubated for 60 mins in presence of NADPH by fluorescence assay relative to control; type: ADME; conditions: probe fluorogenic substrate; summary of the method: as §3
T1 sequence (P05177 whole entry): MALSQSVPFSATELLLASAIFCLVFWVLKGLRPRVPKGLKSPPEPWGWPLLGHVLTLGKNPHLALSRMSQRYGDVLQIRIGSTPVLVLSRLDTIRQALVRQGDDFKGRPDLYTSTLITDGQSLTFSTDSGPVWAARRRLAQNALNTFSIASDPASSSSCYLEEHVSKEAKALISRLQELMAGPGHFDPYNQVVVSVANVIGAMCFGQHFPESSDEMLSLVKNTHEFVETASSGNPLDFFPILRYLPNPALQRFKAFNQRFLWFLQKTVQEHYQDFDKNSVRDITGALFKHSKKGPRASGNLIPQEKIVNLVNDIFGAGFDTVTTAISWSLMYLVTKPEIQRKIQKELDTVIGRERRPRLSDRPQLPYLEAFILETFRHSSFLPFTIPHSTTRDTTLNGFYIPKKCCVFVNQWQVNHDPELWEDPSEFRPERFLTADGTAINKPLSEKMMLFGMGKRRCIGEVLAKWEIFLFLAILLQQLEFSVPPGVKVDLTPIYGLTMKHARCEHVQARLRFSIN

[17] = Half life in mouse plasma at 1 uM after 60 to 120 mins by HPLC-MS/MS analysis; type: ADME, cell-free; conditions: time 60-120 min; summary of the method: as §2
[18] = Cmax in C57 Black mouse liver at 10 mg/kg, po; type: ADME, organism-based; parameters: route oral, dose 10 mg/kg; summary of the method: as §1
[19] = Tmax in C57 Black mouse liver at 10 mg/kg, iv; type: ADME, organism-based; summary of the method: as §4
[20] = Half life in C57 Black mouse plasma at 10 mg/kg, iv; type: ADME, organism-based; summary of the method: as §4
[21] = AUClast in C57 Black mouse spleen at 10 mg/kg, po; type: ADME, organism-based; parameters: time 0 - last, route oral, dose 10 mg/kg; summary of the method: as §1
[22] = Intrinsic clearance in human hepatocytes at 1 uM up to 120 mins by HPLC-MS/MS analysis; type: ADME, cell-based, Hepatocyte; conditions: 2 h
[23] = AUCall in C57 Black mouse brain at 10 mg/kg, po; type: ADME, organism-based; parameters: dose 10 mg/kg; summary of the method: as §1
[24] = Half life in C57 Black mouse brain at 10 mg/kg, iv; type: ADME, organism-based; summary of the method: as §1
[25] = AUCall in C57 Black mouse plasma at 10 mg/kg, iv; type: ADME, organism-based; parameters: dose 10 mg/kg; summary of the method: as §1
[26] = AUClast in C57 Black mouse brain at 10 mg/kg, iv; type: ADME, organism-based; parameters: time 0 - last, route intravenous, dose 10 mg/kg; summary of the method: as §1
[27] = Cmax in C57 Black mouse spleen at 10 mg/kg, po; type: ADME, organism-based; parameters: route oral, dose 10 mg/kg; summary of the method: as §1
[28] = Tmax in C57 Black mouse plasma at 10 mg/kg, iv; type: ADME, organism-based; summary of the method: as §4
[29] = Clearance in C57 Black mouse plasma at 10 mg/kg, iv; type: ADME, organism-based; conditions: in vivo; summary of the method: as §1
[30] = AUCinfinity in C57 Black mouse kidney at 10 mg/kg, po; type: ADME, organism-based; parameters: route oral, time infinity, dose 10 mg/kg; summary of the method: as §1
[31] = Metabolic stability in human hepatocytes assessed as hepatic extraction ratio at 1 uM up to 120 mins by HPLC-MS/MS analysis; type: ADME, cell-based, Hepatocyte
Summary of the method: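 Cryopreserved hepatocytes (human or mouse) added to buffer containing compound at 1 µM; incubated at 37 °C up to 120 min, stopped with acetonitrile containing internal standard. Centrifuged supernatant analysed for parent compound by HPLC-MS/MS; n = 2. Half-life and intrinsic clearance (µL/min/10^6 cells) derived; extraction ratio reported from these.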

[32] = AUClast in C57 Black mouse brain at 10 mg/kg, po; type: ADME, organism-based; parameters: route oral, time 0 - last, dose 10 mg/kg; summary of the method: as §1
[33] = Half life in human hepatocytes at 1 uM up to 120 mins by HPLC-MS/MS analysis; type: ADME, cell-based, Hepatocyte

For `O=C(CCCc1cccs1)N1CCN(c2ccc(C(F)(F)F)cc2)CC1`, the Papp at 0.5 h, 10 µM [1] was 27.1 ×10⁻⁶ cm/s, the half-life at 1 µM [2] was 126 min and the AUC [3] was 4050 ng·h/mL. The remaining at 2 h, 1 µM [4] was 80%, the CLH [5] was 8 µL/min and the inhibition at 1 h (CYP2C9) was 74.2%. For the same molecule, the AUC(0-t) [6] was 1220 ng·h/mL, the inhibition at 1 h (CYP2C19) was 75.5% and the AUC [7] was 487 ng·h/mL. For the same molecule, the AUC(0-t) [8] was 487 ng·h/mL, the Cmax [9] was 552 ng/mL and the AUC [10] was 463 ng·h/mL. For the same molecule, the fraction unbound at 1 µM [11] was 0.0052, the half-life at 1 µM [12] was 12 min and the Tmax [13] was 1.8 min. The Tmax [14] was 1.8 min, the Tmax [15] was 1.8 min and the half-life [16] was 27.6 min. It also gave an inhibition at 1 h (CYP1A2) of 53.7%, a half-life at 1 µM [17] of 327 min and a Cmax [18] of 4880 ng/mL. The Tmax [19] was 1.8 min, the half-life [20] was 27 min and the AUC(0-t) [21] was 1260 ng·h/mL. It also gave a CLH [22] of 346 µL/min, an AUC [23] of 763 ng·h/mL and a half-life [24] of 30 min. For the same molecule, the AUC [25] was 240 ng·h/mL, the AUC(0-t) [26] was 246 ng·h/mL and the Cmax [27] was 1100 ng/mL. It also gave a Tmax [28] of 1.8 min, a CL [29] of 68.37 mL/min/kg and an AUC(0-inf) [30] of 1280 ng·h/mL. It also gave a hepatic extraction ratio at 2 h, 1 µM [31] of 0.98, an AUC(0-t) [32] of 763 ng·h/mL and a half-life at 1 µM [33] of 3 min.
